The record followed here is the array DNA melting data of Ke et al. (doi:10.1101/2024.01.08.574731).

Series [1] can be described thus: folding enthalpy; higher = less favourable; fluorescence melt of hairpins on a sequencing array, two-state fit. The settings on record: sodium 0.088 M. An outline of the steps:
(§1)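 Cy3 signals were normalised both to pre-quench Cy3 and to control constructs. They came from library hairpins carrying annealed Cy3 and quencher oligos on a sequenced MiSeq flow cell, imaged in 50 mM Na-HEPES pH 8.0, 25 mM NaCl, in 2.5 °C steps up to 60 °C. Bootstrapped two-state fits gave melting temperature and folding enthalpy, and four replicates were combined by inverse variance. Fitted temperatures were then raised by 9.35 °C to match UV melts.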

The nature of series [2]: melting temperature; fluorescence melt of hairpins on a sequencing array, two-state fit, raised by 9.35 °C to match UV melts. Conditions: sodium 0.088 M. An outline of the steps:
as §1

As to GCGTGGCGAAAGCCTAGC ((..(((....)))..)), the folding enthalpy in series [1] is -20.2 kcal/mol. For the same sequence, the Tm in series [2] came out at 59.5 °C.
As for GCACGTCGAAAGACATGC (((.(((....))).))), in series [1], the folding enthalpy is -31.7 kcal/mol. Moreover, the Tm in series [2] stood at 52.7 °C.
Regarding GTGTACGCGAAAGCGCAC (((..(((....)))))), the folding enthalpy in series [1] was -16.7 kcal/mol. For the same sequence, the Tm in series [2] turned out to be 48.9 °C.
On the same counts, the results for GATCTACCGATAGATC ((((((....)))))) are -35.5 kcal/mol and 37.8 °C.
On to GATCGTCTGACGATC ((((((...)))))), for which the folding enthalpy in series [1] is -51.7 kcal/mol. Moreover, in series [2], the Tm came to 54 °C.
Turning to GCTTCTACGAAAGTAAGC (((..(((....)))))), the folding enthalpy in series [1] was -14 kcal/mol. For the same sequence, the Tm in series [2] came to 33.1 °C.
The like results for GCCGGTTCGAAAGAAGGC (((..(((....)))))) were, in that order, -22.8 kcal/mol and 38.8 °C.
The like results for GCCACCGAAAGGTAAGGC ((((((....)))..))) were, in that order, -26.9 kcal/mol and 52.6 °C.
The like results for GATCAGCAGCTGATC ((((((...)))))) were, in that order, -48.4 kcal/mol and 48.8 °C.
Take GGCGGACCGAAAGGTGCC (((..(((....)))))): in series [1], the folding enthalpy is -19.9 kcal/mol. The Tm in series [2] was found to be 55.1 °C.
On the same counts, the results for GATCTTAGTAAGATC ((((((...)))))) are -27.6 kcal/mol and 42.5 °C.
The like results for GGACCCGAAAGGGGTTCC ((((((....)))..))) were, in that order, -15 kcal/mol and 48.3 °C.
On the same counts, the results for GGGTGCGGAAACGCGCTC (.(.(((....))).).) are -16.5 kcal/mol and 57.2 °C.
Take GATGACCGAAAGGTATC (((.(((....)))))): the folding enthalpy in series [1] was -16.6 kcal/mol. The Tm in series [2] stood at 34.7 °C.
Consider GCGGATGTCCGC ((((....)))), for which the folding enthalpy in series [1] was -22.7 kcal/mol. The Tm in series [2] amounted to 57.5 °C.
Consider GTGCGCGAAAGCGGTCAC ((((((....)))..))), for which the folding enthalpy in series [1] is -14.1 kcal/mol. For the same sequence, the Tm in series [2] stood at 43.5 °C.
As for GTGACCGAAAGGTGCAC ((((((....))).))), the folding enthalpy in series [1] was -19.9 kcal/mol. Moreover, the Tm in series [2] came to 49.4 °C.
On the same counts, the results for GGTATAGGAAACTGTACC ((((.((....)).)))) are -31.3 kcal/mol and 43 °C.
Consider GTGCACCGAAAGGTTCAC (((.(((....))).))), for which the folding enthalpy in series [1] was -42 kcal/mol. In series [2], the Tm came out at 50.5 °C.
Consider GCATAGGGAAACCCATGC ((((.((....)).)))), for which the folding enthalpy in series [1] was -29.9 kcal/mol. In series [2], the Tm worked out at 45.5 °C.
With GTCTGAACGAAAGTTGAC (((..(((....)))))), the folding enthalpy in series [1] is -16.4 kcal/mol. Also, the Tm in series [2] was 31.7 °C.
GCATACGGAAACGCATGC ((((.((....)).)))): the folding enthalpy in series [1] was -34.5 kcal/mol. The Tm in series [2] was found to be 48.5 °C.
On the same counts, the results for GATCCATGATTGGATC ((((((....)))))) are -38.4 kcal/mol and 51.9 °C.
For GATCTGCAGACAGATC ((((((....)))))), the folding enthalpy in series [1] was -40 kcal/mol. Also, in series [2], the Tm was found to be 51.2 °C.
GCCTTGCCGAAAGGCGGC (((..(((....)))))): the folding enthalpy in series [1] is -10.8 kcal/mol. Also, the Tm in series [2] stood at 67.5 °C.
On the same counts, the results for GATCTCGTCAGAGATC ((((((....)))))) are -37.5 kcal/mol and 68.5 °C.
On the same counts, the results for GATCGGATTGCCGATC ((((((....)))))) are -28.7 kcal/mol and 55 °C.
As to GCAAAGGCGAAAGCCTGC (((..(((....)))))), the folding enthalpy in series [1] was -14.9 kcal/mol. Further, the Tm in series [2] amounted to 54.6 °C.
For GTAATCGGAAACGGTTAC ((((.((....)).)))), the folding enthalpy in series [1] was -33.2 kcal/mol. In series [2], the Tm was 46.7 °C.
The like results for GGGTCCGAAAGGAATCCC ((((((....)))..))) were, in that order, -22.1 kcal/mol and 46.7 °C.
The like results for GCTTTCGAAAGAAAAGC ((((((....))).))) were, in that order, -31.3 kcal/mol and 46.6 °C.
Consider GGACTAGGAAACCAGTCC (((((.(....).))))), for which the folding enthalpy in series [1] is -31 kcal/mol. Also, in series [2], the Tm came out at 44.8 °C.
GCTTTGGGAAACCAAGGC ((.((((....)))).)): the folding enthalpy in series [1] was -29.7 kcal/mol. Further, the Tm in series [2] stood at 47.8 °C.
On the same counts, the results for GCGACGTCGAAAGACCGC (((..(((....)))))) are -25.4 kcal/mol and 50.6 °C.
On the same counts, the results for GATCGAAGTGTCGATC ((((((....)))))) are -42.2 kcal/mol and 51.2 °C.
On the same counts, the results for GCACTGCCGAAAGGCTGC (((..(((....)))))) are -13.4 kcal/mol and 44.5 °C.
Consider GATGAGGGAAACCTCACC (.(((((....))))).), for which the folding enthalpy in series [1] was -15.7 kcal/mol. In series [2], the Tm came out at 35.5 °C.
